TMEM16A inh = inhibitors of mouse TMEM16A calcium-activated chloride channel | Q8BHY3 | HEK293 TMEM16A/YFP iodide influx fluorescence, ionomycin | normalized B-score (activity score, 25-100; higher = stronger inhibition) at 10 µM | 1.2% of 310,000 active | AID 588511;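 active = ratio plate-corrected score three or more library SD toward inhibition, starting fluorescence score within five deviations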;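 note: score derived from kinetic fluorescence span divided by baseline fluorescence per well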
CRFBP-R2 agonist = agonists of human CRF-binding protein/CRF-R2 receptor complex. AID 588473. 0.46% of 350,000 active. activation, % at 13.2 µM. HEK293 CRF-R2/CRF-BP, calcium dye fluorescence (FLIPR); percent of saturating CRF peptide response;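 active = activation of at least 50%, plus an integration ratio under a set limit after plate pattern correction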;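 note: plate controls were neutral control wells without compound for no effect and CRF at EC100 for full effect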
TAAR1 antag = antagonists of human TAAR1; AID 624466; Q96RJ0; inhibition, % at 3 µM; CHO RD-HGA16 TAAR1, Fluo-8 calcium fluorescence, antagonist; 1.5% of 360,000 active;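 active = inhibition above a per-plate cutoff, the mean inhibition of test compounds on that plate plus 3 SD, cut at about 49% in these data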;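 note: 0% = DMSO plus EC80 beta-PEA response and 100% = DMSO alone without agonist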
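Test system – hTAAR1-expressing CHO RD-HGA16 cells, Gα16-coupled · Reagent – β-PEA at EC80 concentration, post-compound challenge · Compound dosing – 3 µM, single point · Timing – 140 s kinetic read after compound, 140 s after agonist · Detection – Fluo-8 intracellular calcium dye fluorescence, real-time kinetic reads · Control set – DMSO and EC80 PEA controls · Repeats – n of 1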
TAAR1 ag = agonists of human TAAR1. CHO RD-HGA16 TAAR1, Fluo-8 calcium fluorescence; vehicle wells 0%, saturating PEA agonist 100%. Q96RJ0. 0.99% of 360,000 active. activation, % at 3 µM;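 active = activation above the mean activation of all test compounds in the run plus 3 SD, cut at about 38% in these data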
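System: CHO-derived RD-HGA16 cells with stable Gα16 and human TAAR1 / Times: 17-24 h plating, Fluo-8 75 min 37 °C, 30 min RT / Technique: calcium-sensitive Fluo-8 signal, excitation 470-495, emission 515-575 nm / Measure: % activation relative to PEA EC100 response / Benchmarks: DMSO and PEA EC100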
CRFBP-R2 block = blocks CRF-induced signaling of the CRF-BP/CRF-R2 complex | HEK293 CRF-R2/CRF-BP, CRF-induced calcium fluorescence | inhibition, % at 11.8 µM | 0.59% of 350,000 active;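 active = inhibition of the ligand-induced calcium signal above about 50% at the single tested concentration, limit read from the data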
TMEM16A act = activates or potentiates the mouse TMEM16A chloride channel. 0.3% of 340,000 active. Q8BHY3. HEK293 TMEM16A/YFP-H148Q/I152L, iodide quench fluorescence; active compounds read low. B-score at 10 µM;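 active = fluorescence-ratio B-score plate-corrected deviation score at least 3 library SD below zero, with starting fluorescence score within 5 deviations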;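 note: channel opened by trigger with iodide after compound preincubation; score built on the fluorescence ratio of max minus min over baseline; more negative score means more quench and so TMEM16A activation or potentiation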
TAAR1 ag conf = human TAAR1 agonism, confirmed; activation, % at 3 µM; CHO RD-HGA16 TAAR1, Fluo-8 calcium fluorescence; scaled: DMSO 0%, maximal phenethylamine 100%; 82% of 2,400 active; shares compounds with TAAR1 ag; AID 651783;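 active = activation above a cutoff set at the run's mean compound activation plus 3 SD, cut at about 39% in these data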
Ga16 nonsel ag = nonselective agonism, TAAR1 counter-screen; CHO-Ga16 parental, Fluo-8 calcium fluorescence; normalized to maximal ATP response, DMSO zero; activation, % at 3 µM; 50% of 2,400 active; shares compounds with TAAR1 ag;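 active = activation above the run cutoff, the mean activation over all tested wells plus 3 SD, cut at about 12% in these data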;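 note: 0% = DMSO wells and 100% = maximal ATP response on the peak over basal ratio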
TAAR1 desens = TAAR1 response desensitization, agonist counter-screen | shares compounds with TAAR1 ag | CHO RD-HGA16 hTAAR1, Fluo-8 calcium, beta-PEA response inhibition | inhibition, % at 3 µM | 46% of 2,400 active;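 active = inhibition above the run cutoff, the mean inhibition of all test compounds plus 3 SD, cut at about 49% in these data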;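 note: beta-PEA stimulus applied at its EC80; loss of beta-PEA calcium signal after compound pretreatment read as receptor desensitization; 0% = DMSO with beta-PEA at EC80 and 100% = DMSO alone without agonist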
Ga16 nonsel ant = nonselective Ga16 antagonist in TAAR1 agonist counter-screen. shares compounds with TAAR1 ag. CHO-Ga16 ATP-induced calcium, Fluo-8 fluorescence. inhibition, % at 3 µM. 39% of 2,400 active. AID 651952;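 active = inhibition above the plate's mean compound inhibition plus 3 SD, computed per plate, cut at about 22% in these data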;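 note: 0% = EC80 ATP with DMSO and 100% = DMSO wells without ATP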
An asterisk follows results filed as active; i = inactive; / = no result given. This is a sample that favours compounds with a hit; in the whole collection about 3.9% have one here.

SMILES	TMEM16A inh	CRFBP-R2 agonist	TAAR1 antag	TAAR1 ag	CRFBP-R2 block	TMEM16A act	TAAR1 ag conf	Ga16 nonsel ag	TAAR1 desens	Ga16 nonsel ant
O=C(NNC(=S)NC(=O)c1ccc(Br)cc1)c1ccc([N+](=O)[O-])cc1	i	95*	95*	124*	-9	i	142*	110*	96*	65*
Cc1c(OCC(=O)NCC2CCC(C(=O)NCCCO)CC2)ccc2c(-c3ccccc3)cc(=O)oc12 (stereo unspecified)	i	-1	-18	-1	8	i	/	/	/	/
Cc1cccc(C(=O)NC2CCN(S(=O)(=O)c3ccc(F)cc3)CC2)c1	i	-2	-4	0	10	i	/	/	/	/
CCOC(=O)C(=O)NC1CC=CCC1c1ccc2c(c1)OCO2 (stereo unspecified)	/	8	-3	2	-8	i	/	/	/	/
Cc1cc(/C=C2\SC(=O)NC2=O)c(C)n1-c1ccc(N2CCOCC2)cc1	i	3	22	60*	-59	i	70*	34*	31	24*
CC1=C(NCCc2ccccc2)CCC1=O	i	2	60*	95*	-3	i	103*	4	87*	0
COc1cccc(C(=O)NCc2ccc3c(c2)OCO3)c1OC	i	1	-14	3	-8	i	/	/	/	/
CC(=O)Nc1ccc(Sc2ncccc2C(=O)Nc2ccc(F)cc2)cn1	i	156*	104*	174*	-123	i	150*	113*	106*	89*
COc1ccc(-c2noc(CCC(=O)N3CCN(c4ccccc4OC)CC3)n2)cc1	/	-3	27	6	15	/	/	/	/	/
CCOC(=O)C1=C(N)n2c(s/c(=C/c3ccco3)c2=O)=C(C(=O)OC)C1c1ccco1 (stereo unspecified)	i	3	33	68*	19	i	72*	30*	51*	40*
O=C(Nc1ccccc1)[C@@H]1CC=C[C@@H]2CCN(Cc3ccccc3)C(=O)[C@@H]21	i	-2	4	10	6	i	/	/	/	/
COc1cccc2cc(C(=O)Nc3ccccc3Cl)/c(=N/NS(=O)(=O)c3ccccc3)oc12	i	2	-5	0	15	i	/	/	/	/
CC(=O)Nc1ccc([N+](=O)[O-])cn1	i	2	9	0	-6	i	/	/	/	/
O=C(CSc1nc2[nH]ncc2c(=O)n1-c1ccccc1)c1ccc2c(c1)OCCO2	i	1	58*	75*	-30	i	67*	21*	50*	27*
COc1ccc(C(Sc2ccccc2)c2ccccc2)cc1OC (stereo unspecified)	i	6	23	3	20	i	/	/	/	/
O=C(Cc1cccs1)Nc1nc(-c2ccc(F)cc2F)cs1	i	-1	38	12	0	i	/	/	/	/
O=C(c1c(F)cccc1F)N1CCCC(c2nc(-c3cccs3)no2)C1 (stereo unspecified)	i	0	3	2	16	i	/	/	/	/
O=C(CSc1n[nH]c(-c2ccncc2)n1)Nc1ccc(Cl)c(Cl)c1	i	1	39	102*	-1	i	66*	60*	40	22*
Cc1ccc(S(=O)(=O)NCC2CCC(C(=O)NC3CCCCC3)CC2)cc1 (stereo unspecified)	i	-1	13	3	-1	i	/	/	/	/
CCC/C=C1/CCCOC(C(=O)NCc2ccc(C)o2)(C(F)(F)F)C1 (stereo unspecified)	/	-3	-7	-2	3	i	/	/	/	/
O=C1/C(=C\c2cc(Cl)c(O)c(Cl)c2)SC(=S)N1Cc1ccccc1	i	187*	97*	111*	-119	i	188*	258*	107*	106*
CCOC(=O)c1c(C)[nH]c(C(=O)COC(=O)c2cnccn2)c1C	/	0	13	74*	-1	i	0	2	7	13
O=C(COC(=O)c1cccc(S(=O)(=O)N2CCCC2)c1)NCc1ccccc1	i	-2	0	3	-1	i	/	/	/	/
Cc1ccc2c(cnn2C(=O)CCC(=O)N2CCCCC2C)c1 (stereo unspecified)	i	1	2	2	7	i	/	/	/	/
O=C(Nc1ccc(C(=O)N2CCCc3ccccc32)cc1)c1cccs1	i	0	20	1	16	i	/	/	/	/
SMILES	TMEM16A inh	CRFBP-R2 agonist	TAAR1 antag	TAAR1 ag	CRFBP-R2 block	TMEM16A act	TAAR1 ag conf	Ga16 nonsel ag	TAAR1 desens	Ga16 nonsel ant
CCCOc1ccc(-c2c(C(=O)N/N=C/c3ccncc3)nnn2-c2nonc2N)cc1	i	0	18	47*	-28	-6.8*	30	12*	24	20
C[C@@H]1COc2cc(N3CC[C@H](O)C3)ccc2S(=O)(=O)N1	/	/	-1	2	/	/	/	/	/	/
CCCCN(C(=O)c1ccc(Cl)c(S(=O)(=O)N2CCOCC2)c1)c1c(N)n(CCC)c(=O)[nH]c1=O	i	1	-12	-1	-2	i	/	/	/	/
COc1ccc(C2SCCN2C(=S)Nc2cccc(Cl)c2)cc1 (stereo unspecified)	i	49	80*	82*	-71	i	70*	40*	68*	51*
COC(=O)c1sccc1S(=O)(=O)Nc1ccc(C(O)(C(F)(F)F)C(F)(F)F)cc1	/	/	103*	169*	/	/	142*	113*	103*	84*
O=C(COC(=O)c1ccc2ncsc2c1)Nc1cc([N+](=O)[O-])ccc1Cl	/	-4	20	8	-22	i	/	/	/	/
CC(=O)N1CCN(CC(=O)Nc2ccccc2Sc2ccc(Cl)cc2)CC1	i	-1	12	8	-3	i	/	/	/	/
CCCCN(C(=O)NC(=O)Nc1cccc(C)c1C)S(C)(=O)=O	i	14	25	70*	-41	i	58*	19*	18	10
CCCCOc1ccc(C(=O)N2CCN(c3ncccn3)CC2)cc1	i	-2	-17	3	5	i	/	/	/	/
